Reference: ChEMBL document CHEMBL1122205, “Catechol O-methyltransferase. 12. Affinity labeling the active site with the oxidation products of 5,6-dihydroxyindole” (J Med Chem, 1982)
pKi: −log10 of the molar value.

Tests used:
[1] = biological target: T1, Catechol O-methyltransferase (Rattus norvegicus) (UniProt P22734); assay: Evaluated for its ability to inactivate Catechol O-methyltransferase under aerobic conditions, after 60 min at 37 degree. C; design: concentration or dose not given beside the values
T1 sequence (whole entry): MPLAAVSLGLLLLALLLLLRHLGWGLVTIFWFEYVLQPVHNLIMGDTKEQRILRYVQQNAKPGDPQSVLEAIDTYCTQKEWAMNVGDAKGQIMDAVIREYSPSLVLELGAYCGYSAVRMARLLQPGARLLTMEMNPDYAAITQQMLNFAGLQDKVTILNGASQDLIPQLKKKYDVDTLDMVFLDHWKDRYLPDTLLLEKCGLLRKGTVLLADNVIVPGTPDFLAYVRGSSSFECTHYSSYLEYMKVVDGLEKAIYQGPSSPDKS
Summary of the method: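 Aerobic preincubation of purified rat liver COMT with inhibitor (0.5 mM), MgCl2 1.20 mM, phosphate buffer pH 7.60 for 60 min at 37 °C. Residual activity versus controls assayed directly after inhibitor addition; duplicate means.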

[2] = biological target: T1, Catechol O-methyltransferase (Rattus norvegicus); assay: (§1) Kinetic constants for the inactivation of Catechol O-methyltransferase by the compound
[3] = biological target: T1, Catechol O-methyltransferase (Rattus norvegicus); assay: Compound was evaluated for its ability to inactivate Catechol O-methyltransferase after dialysis
Summary of the method: (§2)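 Purified rat liver COMT preincubated 60 min at 37 °C with inhibitor (0.5 mM), MgCl2 1.20 mM, phosphate buffer pH 7.60. Residual activity relative to unpreincubated controls (dialyzed 24 h for post-dialysis line); duplicate means.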

[4] = biological target: T1, Catechol O-methyltransferase (Rattus norvegicus); assay: Compound was evaluated for its ability to inactivate Catechol O-methyltransferase before dialysis; summary of the method: as §2
[5] = biological target: T1, Catechol O-methyltransferase (Rattus norvegicus); assay: Evaluated for its ability to inactivate Catechol O-methyltransferase under anaerobic conditions, after 60 min at 37 degree. C; design: concentration or dose not given beside the values
Summary of the method: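 Anaerobic variant: preincubation (inhibitor 0.5 mM, MgCl2 1.20 mM, phosphate pH 7.60, purified rat liver COMT, 60 min, 37 °C) in sealed ampules under nitrogen, inhibitor stocks in deoxygenated water, samples withdrawn by syringe and assayed in ampules under nitrogen.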

[6] = biological target: T2, Catechol O-methyltransferase (Rattus norvegicus, UniProt P22734); assay: as §1
T2 sequence (P22734 whole entry): T1 sequence (whole entry)

[7] = biological target: T1, Catechol O-methyltransferase (Rattus norvegicus); assay: Kinetic constants for the inactivation of cCatechol O-methyltransferase by the compound

SMILES | residual activity [1] [%] | K2 [2] [min⁻¹] | residual activity [3] [c.p.m.] | residual activity [4] [c.p.m.] | residual activity [5] [%] | pKi [6] | K2 [7] [min⁻¹]
NCCc1c[nH]c2cc(O)c(O)cc12 | 0 | 0.086 | 232 | 242 | 89 | 3.48 | –
Cc1c(O)c(O)cc2cc[nH]c12 | 0 | 0.16 | 262 | 277 | 84 | 2.94 | –
Cc1c(O)c(O)c(C)c2[nH]ccc12 | 4.5 | 1.12 | 212 | 322 | 96 | 2.14 | –
Cc1c(O)c(O)cc2[nH]ccc12 | 0 | – | 351 | 396 | 81 | 1.82 | 0.47
Oc1cc2cc[nH]c2cc1O | 0 | 0.55 | 228 | 282 | 96 | 2.46 | –
